# Bioassay records deposited in PubChem BioAssay by several laboratories.
# Ecoli WT expand: growth inhibitors of E. coli BW25113 wild type; actives 0.15% (n = 98,000); growth inhibition, % at 100 µM; OD600 absorbance;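 active means growth inhibition above about 50% at one test dose, limit read from the data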;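 further: growth measured after 20 h incubation at 37 °C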
# CYP2C19 inhib: blocks human cytochrome P450 2C19; CYP2C19 Supersomes, luciferin-H EGE luminescence, 30 min; inhibition, % at 5 µM; actives 21% (n = 96,000); P33261; AID 778;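 active means CYP2C19 inhibition above a set limit at 5 µM in the primary screen, cut at about 50% in these data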;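 further: plate controls were negative control wells for no effect and 2.5 mM tranylcypromine positive control for full effect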
# Target sequence (P33261 whole entry, looked up): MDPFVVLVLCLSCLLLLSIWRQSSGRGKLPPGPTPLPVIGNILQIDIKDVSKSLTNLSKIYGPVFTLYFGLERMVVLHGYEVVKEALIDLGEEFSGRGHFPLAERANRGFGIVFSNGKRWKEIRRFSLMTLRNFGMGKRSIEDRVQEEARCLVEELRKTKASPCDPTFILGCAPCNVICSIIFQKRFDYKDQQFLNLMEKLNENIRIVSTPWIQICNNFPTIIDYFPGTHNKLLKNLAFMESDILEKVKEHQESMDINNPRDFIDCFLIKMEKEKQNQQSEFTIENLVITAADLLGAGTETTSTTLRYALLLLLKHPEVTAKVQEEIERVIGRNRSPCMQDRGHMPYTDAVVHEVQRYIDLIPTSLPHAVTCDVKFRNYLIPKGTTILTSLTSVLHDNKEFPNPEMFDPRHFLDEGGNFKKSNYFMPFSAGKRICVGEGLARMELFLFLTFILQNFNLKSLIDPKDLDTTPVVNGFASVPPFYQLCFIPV
# CYP2C19 act: cytochrome P450 2C19 (human) activation; P33261; recombinant CYP2C19, luciferin-H EGE luminescence; stronger effect = higher value; 0 = fully inhibited enzyme, 1 = untreated enzyme; activation factor at 5 µM; 96,000 tested, under 10 active; AID 1025;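 active means activation factor of at least 2 at 5 µM in the primary screen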;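 further: 0 = wells with 2.5 mM tranylcypromine and 1 = vehicle-only wells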
# Ecoli tolC: E. coli tolC mutant growth inhibition; E. coli BW25113 tolC mutant growth, OD615; growth inhibition, % at 10 µM (by protocol); actives 2.2% (n = 65,000); AID 573;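 active means growth inhibition at or above a cutoff equal to the mean over every tested compound plus 3 SD, cut at about 60% in these data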;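 further: growth measured after 20 h incubation at 37 °C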
#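 Test system: tolC-deleted E. coli BW25113 | Medium: LB with kanamycin 50 µg/mL | Compound dosing: Single concentration, 10 µM final per compound | Schedule: 37 °C, 20 h exposure | Measured by: OD at 615 nm | Evaluation: Percent growth inhibition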
# CYP2C9 activ: activators of human CYP2C9; P11712; recombinant CYP2C9, luciferin-H conversion, luminescence; stronger effect = higher value; factor 1 = untreated enzyme, 0 = blocked; activation factor at 5 µM; actives 1.4% (n = 96,000); AID 1024;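 active means activation factor of 2 or more for CYP2C9 at a 5 µM dose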;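 further: 0 = sulfaphenazole-blocked wells and 1 = vehicle-only wells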
# CYP2C9 inh: blocks human cytochrome P450 2C9 | P11712 | CYP2C9 Supersomes, luciferin-H conversion, luminescence | inhibition, % at 5 µM | actives 20% (n = 96,000) | AID 777;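 active means blocking of liver enzyme CYP2C9 beyond about 50% at 5 µM, limit read from the data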
# Active calls of the source: *; . = not tested or not shown. Compounds with a hit are over-represented: about 29% of the library has one in this group of screens.
SMILES,Ecoli WT expand,CYP2C19 inhib,CYP2C19 act,Ecoli tolC,CYP2C9 activ,CYP2C9 inh
Cc1ccc(C)c2[nH]c(=O)c(CCNC(=O)c3cc4ccccc4o3)cc12,-2,46,0.5,12,0.5,52*
CCOC(=O)C1CCN(Cc2cnc(Oc3ccc(OC)cc3)s2)CC1,8,8,0.9,.,0.9,12
CCOc1cc(/C=N/NC(=O)COc2ccc(C)cc2)ccc1OC(=O)c1cccs1,-3,43,0.6,.,0.3,69*
COC(=O)c1cn(C(=O)c2ccccc2F)nc1N,-17,46,0.5,-9,0.9,12
COc1ccc(C(C(=O)NC2CCCC2)N(C(=O)c2ccoc2C)c2ccc(C)cc2)cc1 (stereo unspecified),-1,50*,0.5,.,0.3,73*
CC1CN(C(=O)C(c2ccccc2)c2ccccc2)CC(C)O1 (stereo unspecified),-3,10,0.9,.,0.9,11
Cn1c(=O)c2c(nc(SCCN3CCOCC3)n2Cc2cccc3ccccc23)n(C)c1=O,1,12,0.9,11,0.7,27
COc1ccc(-n2ccnc2SCC(=O)NCc2ccc3c(c2)OCO3)cc1,5,100*,0,14,0.1,94*
COCCNC(=O)CN1CCC(NC(=O)Nc2ccccc2)CC1,4,-8,1.1,-4,1.1,-6
COC(=O)c1cc(S(=O)(=O)N2CCOCC2)c(N2CCOCC2)cc1N1CCOCC1,1,41,0.6,6,0.2,76*
CC1=C(C(=O)N2CCOCC2)C(c2ccsc2)C2=C(CCCC2=O)N1 (stereo unspecified),5,-4,1,-10,1.2,-20
COc1cccc2c1C(=O)O/C2=C/c1ccc2c(c1)OCO2,-9,62*,0.4,.,0.5,55*
c1ccc(Cn2nnnc2C(c2ccccn2)N2CCN(c3ccccc3)CC2)cc1 (stereo unspecified),-4,61*,0.4,.,0.5,46
O=c1[nH]c2cc3c(cc2cc1CN(CCc1ccccc1)Cc1nnnn1C1CCCC1)OCCO3,2,35,0.7,43,0.6,39
O=C(Nc1nc2cc3c(cc2s1)OCO3)C1=COCCO1,.,.,.,4,.,.
COc1ccc(/C=C/C(=O)c2ccccc2O)cc1CN1CCOCC1,1,58*,0.4,.,0.6,44
COc1ccc(OC)c(C(=O)CSc2nc3c(c(=O)n(C)c(=O)n3C)n2C(C)C)c1,-4,45,0.6,-7,0.5,54*
CN(c1ccc(C(=O)NCC2CCCO2)cc1)S(C)(=O)=O (stereo unspecified),1,-1,1,.,1,-1
COc1ccc(C2CC(c3ccccc3)=NN2C(=O)c2cccs2)cc1 (stereo unspecified),1,-8,1.1,.,1,3
CC(=O)c1cccc(NC(=O)N2CCCC2C(=O)Nc2cc(C)ccc2C)c1 (stereo unspecified),-3,1,1,-14,0.5,45
CC(C)(C)c1ccc(C(=O)Nc2cnccn2)cc1,-1,12,0.9,22,0.8,24
COc1ccc(CNC(=O)CN2C(=O)C(C)N(c3ccc(C)cc3)C2=O)cc1 (stereo unspecified),10,94*,0.1,.,0.2,78*
c1ccc(-c2nn3c(C4CCCCC4)nnc3s2)cc1,-5,21,0.8,18,0.6,38
COc1cccc(C2NC(=O)c3sc(=S)n(-c4ccccc4)c3N2)c1 (stereo unspecified),-8,57*,0.4,.,0.1,88*
Nn1c(SCC(=O)N2CCCc3ccccc32)nnc1-c1ccccc1,0,23,0.8,-2,1,-3
SMILES,Ecoli WT expand,CYP2C19 inhib,CYP2C19 act,Ecoli tolC,CYP2C9 activ,CYP2C9 inh
CN(C)C(=O)c1cc(Cl)ccc1Sc1cc(Cl)ccc1Cl,9,97*,0,.,0.2,84*
CCC(C)NC(=O)c1c(-c2cc(Cl)c(OC)c(Cl)c2)noc1C (stereo unspecified),.,.,.,0,.,.
COc1cc(-c2nc(-c3ccc4c(c3)-c3ccccc3S4(=O)=O)c(-c3ccccc3)[nH]2)cc(OC)c1O,-4,79*,0.2,.,0.2,78*
O=C(CSc1nncs1)N1c2ccccc2Sc2ccccc21,0,62*,0.4,2,0.6,37
c1ccc2c(N3CCCCC3)nc(N3CCCC3)nc2c1,17,-7,1.1,14,1,2
COC(=O)c1cc(OC)c(OC)cc1NC(=O)CCCCCN1C(=O)CCC1=O,6,62*,0.4,3,0.6,44
C(=C\c1ccccc1)/CSc1nnc(-c2ccccn2)n1Cc1ccco1,-12,18,0.8,93*,0.6,45
CCOc1cccc(C(=O)Nc2ccc(N(CC)CC)cc2)c1,0,18,0.8,3,1.3,-34
O=C(COc1ccc2c3c(c(=O)oc2c1)CCC3)c1ccc2c(c1)OCO2,-4,58*,0.4,10,0.2,82*
CN=C1S/C(=C\c2ccc(N3CCOCC3)c(F)c2)C(=O)N1C,-9,12,0.9,.,0.9,7
Cc1cc(C)c(NC(=O)CS(=O)CC(=O)NC2CCCc3ccccc32)c(C)c1 (stereo unspecified),-6,-4,1,.,1.2,-19
COc1ccc(S(=O)(=O)NC(C)(C)C)cc1-c1nnc2c3ccccc3c(C)nn12,-2,66*,0.3,.,0.5,46
COc1ccccc1NC(=O)N1c2ccc(F)cc2CCC1C (stereo unspecified),3,4,1,31,1,1
CN1CC(c2ccccn2)C2(SC(=S)N(Cc3ccccc3)C2=O)C12C(=O)Nc1ccccc12 (stereo unspecified),-3,41,0.6,.,0.7,34
O=C(CSc1nnc(-c2ccc(S(=O)(=O)N3CCCC3)cc2)n1CC1CCCO1)NC1CC1 (stereo unspecified),3,-17,1.2,13,1.2,-20
Cc1[nH]n2c(=O)cc(Cc3ccccc3)nc2c1C#N,7,-6,1.1,14,0.2,77*
CCn1c(SCC(=O)NC(=O)NCc2ccco2)nnc1-c1cccs1,2,36,0.6,.,0.8,18
O=S(=O)(c1ccc2oc3ccccc3c2c1)N1CCOCC1,-6,-24,1.2,.,1.1,-10
O=C(CN(C(=O)Cn1nnc(-c2ccc(F)cc2)n1)C1CCCC1)NC1CCCC1,1,5,1,-1,1,-1
CCCn1c(CCNC(=O)c2cccs2)nc2ccccc21,2,.,.,-8,.,.
COC(=O)CC1COc2ccccc2N1C(=O)c1ccc(C(C)(C)C)cc1 (stereo unspecified),1,34,0.7,.,0.2,77*
CCOc1ccc(Cc2c(Cl)nc(N)nc2Cl)cc1,-3,53*,0.5,.,1,-4
CCc1ccccc1NC(=O)CN1C(=O)C2CCCN2c2ncc(Cl)cc21 (stereo unspecified),2,55*,0.4,16,0.5,54*
COc1cccc(CN2CCN(C(=O)c3cccc(F)c3)CC2)c1,.,.,.,-11,.,.
